Data set [1] in a line: Inhibition of TNF-alpha-induced VCAM1 expression in HPAECs. It counts as functional, Homo sapiens. In a few lines:
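Cells were seeded to reach 90–95% confluency the next day. They were stimulated with TNF-α (1 ng/mL) ± compound (final DMSO 0.25%) for about 16 h and scored visually for toxicity. Cell-surface VCAM-1 was measured by anti-VCAM-1 (0.25 µg/mL, 30 min, 37 °C), then HRP anti-mouse IgG and TMB, read at OD 450 nm. IC50 is relative to the TNF-only response; mean of ≥3 determinations.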

For data set [2], the system named is Mus musculus. Briefly: Reduction of eosinophil level in BALF in ovalbumin-sensitized/challenged Balb/C mouse model of allergic airway inflammation at 50 mg/kg, sc after 14 days. The data set is classed as functional. Further details: scale not given: the % may be the effect or the level left. The conditions noted are these: route subcutaneous. In outline:
(§1)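 Male Balb/C mice, 5–6 weeks old, were sensitized i.p. with ovalbumin (8 µg) emulsified in aluminum hydroxide (1 mg) per mouse. They were then dosed s.c. in 2% Cremophor at 150, 100 or 50 mg/kg bid on days 11–13 and once on day 14. On day 14 lungs were lavaged (DMEM/F-12 + 5% FBS). Eosinophils were expressed as % of ≥300 Diff Quik-stained cytospin cells. Dexamethasone 3 mg/kg i.p. served as positive control.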

The subject of data set [3] is Mus musculus. Briefly: Reduction of eosinophil level in BALF in ovalbumin-sensitized/challenged Balb/C mouse model of allergic airway inflammation at 150 mg/kg, sc after 14 days. It counts as functional. Further details: scale not given: the % may be the effect or the level left. The following applies: route subcutaneous. In a few lines: as §1
Data set [4] can be described thus: Plasma concentration in ovalbumin-sensitized/challenged Balb/C mouse model of allergic airway inflammation at 150 mg/kg, sc after 14 days. It counts as ADME, organism-based. Further details: dose 150 mg/kg, route subcutaneous. In a few lines: (§2)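 Ovalbumin/alum-sensitized male Balb/C mice received s.c. doses in 2% Cremophor, bid on days 11–13 and once on day 14. Blood for plasma drug level was collected at euthanasia on day 14, 2–3 h after the final dose.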

The nature of data set [5]: Plasma concentration in ovalbumin-sensitized/challenged Balb/C mouse model of allergic airway inflammation at 100 mg/kg, sc after 14 days. More on the design: dose 100 mg/kg, route subcutaneous. It counts as ADME, organism-based. In outline: as §2
Data set [6] deals with Mus musculus. Description: Reduction of eosinophil level in BALF in ovalbumin-sensitized/challenged Balb/C mouse model of allergic airway inflammation at 100 mg/kg, po after 14 days. It counts as functional. Further details: scale not given: the % may be the effect or the level left.
Data set [7] in a line: Plasma concentration in ovalbumin-sensitized/challenged Balb/C mouse model of allergic airway inflammation at 50 mg/kg, sc after 14 days. The data set is classed as ADME, organism-based. More on the design: dose 50 mg/kg, route subcutaneous. In a few lines: as §2
The test system of data set [8] is Mus musculus. Briefly: Inhibition of airway eosinophilia in BALF in sc dosed ovalbumin-sensitized/challenged Balb/C mouse model of allergic airway inflammation after 14 days. It counts as functional, organism-based. In a few lines:
as §1

The species named for data set [9] is Homo sapiens. Description: Inhibition of TNF-alpha-induced MCP1 expression in HPAECs. It counts as functional.
Data set [10] concerns Mus musculus. Description: Activity in sc dosed ovalbumin-sensitized/challenged Balb/C mouse model of allergic asthma by measuring reduced IgE levels after 14 days. It counts as functional, organism-based.
The subject of another data set is PBMC. Briefly: Inhibition of LPS-induced IL1-beta secretion in HPBMCs at 5 uM. The data set is classed as functional, cell-based. The following applies: Homo sapiens.
The species entered for data set [11] is Rattus norvegicus. Description: Inhibition of splenomegaly in rat adjuvant arthritis model. It counts as functional, organism-based.
The species entered for data set [12] is Homo sapiens. Briefly: Inhibition of TNF-alpha-induced E-selectin expression in HPAECs. The data set is classed as functional.
Data set [13] deals with Mus musculus. Briefly: Reduction of airway hyperresponsiveness in sc dosed ovalbumin-sensitized/challenged Balb/C mouse model of allergic asthma after 14 days. The data set is classed as functional, organism-based.
Data set [14] has as its system Mus musculus. Briefly: Inhibition of tissue eosinophilia in sc dosed ovalbumin-sensitized/challenged Balb/C mouse model of allergic asthma after 14 days. The data set is classed as functional, organism-based.
Data set [15] concerns Mus musculus. Description: Activity in sc dosed ovalbumin-sensitized/challenged Balb/C mouse model of allergic asthma assessed as reduction of elevated lung mRNA levels of Th2 cytokines after 14 days. The data set is classed as functional, organism-based.
Data set [16] is filed under the species Rattus norvegicus. Description: Inhibition of paw swelling in rat adjuvant arthritis model. The data set is classed as functional, organism-based.

The structures appear in SMILES notation. Activity calls are given as the source filed them. The calls are words filed in the database; no cut-off is given here.

One may read the IC50 as the concentration at which inhibition is half-maximal.

The compound `COc1cc(OC)c(-c2ccsc2)cc1/C=C/C(=O)c1ccc(C(=O)O)cc1` displayed an IC50 in [1] of 2100 nM.
The compound `COc1cc(OC)c(-c2cc3ccccc3s2)cc1/C=C/C(=O)c1ccc(C(N)=O)cc1` gave an IC50 in data set [1] of 200 nM.
In the case of `COc1cc(OC)c(-c2cc3ccccc3[nH]2)cc1/C=C/C(=O)c1ccc(C(=O)O)cc1`, the Activity in the data set on Mus musculus [2] is 55%; in the data set with Mus musculus [3], 81%; in the data set on Mus musculus [6], 43%; with Mus musculus [8], “Dose-dependent effect”. For the same compound, the concentration at 336 h was 19 µM in data set [4], 14 µM in data set [5] and 10 µM in [7]. The IC50 in [1] was found to be 900 nM.
For the compound `COc1cc(OCCCN2CCOCC2)c(/C=C/C(=O)c2ccc(C(=O)O)cc2)cc1-c1cccs1`, inhibition in data set [1] was half-maximal at 900 nM (IC50).
Same read-out and setting: the result for `COc1cc(OC)c(-c2ccc(C)s2)cc1/C=C/C(=O)c1ccc(C(=O)O)cc1` reads 1000 nM.
In data set [1], `CCOC(=O)c1ccc(C(=O)/C=C/c2cc(-c3cc4ccccc4s3)c(OC)cc2OC)cc1` had an IC50 of 3100 nM.
Same read-out and setting: for `COc1cc(OC)c(-c2cc3ccccc3s2)cc1/C=C/C(=O)c1ccc(C(=O)NC(=O)C(C)C)cc1` the value was 1700 nM; for `CCOc1cc(OC)c(/C=C/C(=O)c2ccc(C(=O)O)cc2)cc1-c1cccs1`, 4900 nM.
In data set [1], `COc1cc(OC)c(-c2cc3ccccc3o2)cc1/C=C/C(=O)c1ccc(C(=O)O)cc1` displayed a half-inhibitory concentration (IC50) of 300 nM.
In the case of `COCCOCCOCCOc1cc(OC)c(-c2cccs2)cc1/C=C/C(=O)c1ccc(C(=O)O)cc1`, in [1], the IC50 turned out to be 4000 nM.
The same measure, in the same setting: the result for `COc1cc(OC)c(-c2nc3ccccc3[nH]2)cc1/C=C/C(=O)c1ccc(C(=O)O)cc1` reads 4400 nM; that for `COc1cc(OC)c(-c2csc(C)n2)cc1/C=C/C(=O)c1ccc(C(=O)O)cc1`, 2500 nM.
In [1], `COCCOCCOc1cc(OC)c(-c2cccs2)cc1/C=C/C(=O)c1ccc(C(=O)O)cc1` had an IC50 of 1300 nM.
On the same count and under the same terms, for `COc1cc(OCCN2CCOCC2)c(/C=C/C(=O)c2ccc(C(=O)O)cc2)cc1-c1cccs1` the value was 800 nM.
On the same count and under the same terms, the result for `COc1cc(OC)c(-c2cc3ccccc3s2)cc1/C=C/C(=O)c1ccc(C(=O)NC(C)=O)cc1` reads 800 nM; that for `COc1cc(OCC(=O)N2CCOCC2)c(/C=C/C(=O)c2ccc(C(=O)O)cc2)cc1-c1cccs1`, 6000 nM; that for `COc1cc(OC)c(-c2cccs2)cc1/C=C/C(=O)c1cccc(C(=O)O)c1`, 4200 nM.
Regarding `COc1cc(OC)c(-c2cccs2)cc1/C=C/C(=O)c1ccccc1C(=O)O`, 8600 nM corresponded to half-maximal inhibition in data set [1] (IC50).
The same measure, in the same setting: for `COCCOCCOc1cc(OC)c(/C=C/C(=O)c2ccc(C(=O)O)cc2)cc1-c1cccs1` the value was 6500 nM; for `COc1cc(OC)c(-c2cc3ccccc3n2C(=O)OC(C)(C)C)cc1/C=C/C(=O)c1ccc(C(=O)O)cc1`, 1200 nM; for `COc1cc(OCC(CO)CO)c(-c2cccs2)cc1/C=C/C(=O)c1ccc(C(=O)O)cc1`, 41000 nM.
In turn, `COc1cc(OC)c(-c2cccs2)cc1/C=C/C(=O)c1ccc(C(=O)O)cc1` showed an IC50 in data set [1] of 3800 nM.
For `COc1ccc(-c2cccs2)cc1/C=C/C(=O)c1ccc(C(=O)O)cc1`, in data set [1], the half-maximal inhibitory concentration (IC50) was 3100 nM.
Still for that read-out and setting: for `CCc1cc(/C=C/C(=O)c2ccc(C(=O)O)cc2)c(OC)cc1OC` the value was 22000 nM; for `COc1cc(OC)c(-c2cc3ccccc3s2)cc1/C=C/C(=O)c1ccc(C(=O)NCCN2CCOCC2)cc1`, 800 nM; for `CONC(=O)c1ccc(C(=O)/C=C/c2cc(-c3cc4ccccc4s3)c(OC)cc2OC)cc1`, 500 nM.
For the compound `COc1cc(OC)c(-c2cc3ccccc3s2)cc1/C=C/C(=O)c1ccc(C(=O)O)cc1`, the outcome in the data set listed under Homo sapiens [9], with Mus musculus [10], in the data set with PBMC, in the data set filed under Homo sapiens [12], in the data set on Mus musculus [13] and with Mus musculus [15] was Active. For the same compound, the Activity result in the data set filed under Rattus norvegicus [11], in the data set with Mus musculus [14], with Mus musculus [8] and in the data set filed under Rattus norvegicus [16] was “Dose-dependent effect” throughout. The compound also came in with an IC50 in data set [1] of 600 nM.
`COc1cc(OCC(CO)CO)c(/C=C/C(=O)c2ccc(C(=O)O)cc2)cc1-c1cccs1` showed an IC50 in data set [1] of 21000 nM.

(Values after ChEMBL document CHEMBL1142958, “Carboxylated, heteroaryl-substituted chalcones as inhibitors of vascular cell adhesion molecule-1 expression for use in chronic inflammatory diseases” (J Med Chem, 2007).)
